Assay results taken from article PMC8542630 (Cell chemical biology, 2021).
Where two headings read alike, the source gives them in different places.

How the values were obtained:
[1] = target: GFP-Sc-Dyn V2391S/M2732S (AAA3_V-S/AAA4_M-S) (Saccharomyces cerevisiae, UniProt P36022, M2732S/V2391S); test: Microscale thermophoresis; type: binding; conditions: read-out: EC50, AMPPNP binding to AAA3_V-S/AAA4_M-S (MST); mean ± 95% CI, n=3
[2] = target: T1, GFP-Sc-Dyn (Saccharomyces cerevisiae, UniProt P36022); test: Microscale thermophoresis; type: binding, S. cerevisiae
T1 sequence (P36022 1219-4092): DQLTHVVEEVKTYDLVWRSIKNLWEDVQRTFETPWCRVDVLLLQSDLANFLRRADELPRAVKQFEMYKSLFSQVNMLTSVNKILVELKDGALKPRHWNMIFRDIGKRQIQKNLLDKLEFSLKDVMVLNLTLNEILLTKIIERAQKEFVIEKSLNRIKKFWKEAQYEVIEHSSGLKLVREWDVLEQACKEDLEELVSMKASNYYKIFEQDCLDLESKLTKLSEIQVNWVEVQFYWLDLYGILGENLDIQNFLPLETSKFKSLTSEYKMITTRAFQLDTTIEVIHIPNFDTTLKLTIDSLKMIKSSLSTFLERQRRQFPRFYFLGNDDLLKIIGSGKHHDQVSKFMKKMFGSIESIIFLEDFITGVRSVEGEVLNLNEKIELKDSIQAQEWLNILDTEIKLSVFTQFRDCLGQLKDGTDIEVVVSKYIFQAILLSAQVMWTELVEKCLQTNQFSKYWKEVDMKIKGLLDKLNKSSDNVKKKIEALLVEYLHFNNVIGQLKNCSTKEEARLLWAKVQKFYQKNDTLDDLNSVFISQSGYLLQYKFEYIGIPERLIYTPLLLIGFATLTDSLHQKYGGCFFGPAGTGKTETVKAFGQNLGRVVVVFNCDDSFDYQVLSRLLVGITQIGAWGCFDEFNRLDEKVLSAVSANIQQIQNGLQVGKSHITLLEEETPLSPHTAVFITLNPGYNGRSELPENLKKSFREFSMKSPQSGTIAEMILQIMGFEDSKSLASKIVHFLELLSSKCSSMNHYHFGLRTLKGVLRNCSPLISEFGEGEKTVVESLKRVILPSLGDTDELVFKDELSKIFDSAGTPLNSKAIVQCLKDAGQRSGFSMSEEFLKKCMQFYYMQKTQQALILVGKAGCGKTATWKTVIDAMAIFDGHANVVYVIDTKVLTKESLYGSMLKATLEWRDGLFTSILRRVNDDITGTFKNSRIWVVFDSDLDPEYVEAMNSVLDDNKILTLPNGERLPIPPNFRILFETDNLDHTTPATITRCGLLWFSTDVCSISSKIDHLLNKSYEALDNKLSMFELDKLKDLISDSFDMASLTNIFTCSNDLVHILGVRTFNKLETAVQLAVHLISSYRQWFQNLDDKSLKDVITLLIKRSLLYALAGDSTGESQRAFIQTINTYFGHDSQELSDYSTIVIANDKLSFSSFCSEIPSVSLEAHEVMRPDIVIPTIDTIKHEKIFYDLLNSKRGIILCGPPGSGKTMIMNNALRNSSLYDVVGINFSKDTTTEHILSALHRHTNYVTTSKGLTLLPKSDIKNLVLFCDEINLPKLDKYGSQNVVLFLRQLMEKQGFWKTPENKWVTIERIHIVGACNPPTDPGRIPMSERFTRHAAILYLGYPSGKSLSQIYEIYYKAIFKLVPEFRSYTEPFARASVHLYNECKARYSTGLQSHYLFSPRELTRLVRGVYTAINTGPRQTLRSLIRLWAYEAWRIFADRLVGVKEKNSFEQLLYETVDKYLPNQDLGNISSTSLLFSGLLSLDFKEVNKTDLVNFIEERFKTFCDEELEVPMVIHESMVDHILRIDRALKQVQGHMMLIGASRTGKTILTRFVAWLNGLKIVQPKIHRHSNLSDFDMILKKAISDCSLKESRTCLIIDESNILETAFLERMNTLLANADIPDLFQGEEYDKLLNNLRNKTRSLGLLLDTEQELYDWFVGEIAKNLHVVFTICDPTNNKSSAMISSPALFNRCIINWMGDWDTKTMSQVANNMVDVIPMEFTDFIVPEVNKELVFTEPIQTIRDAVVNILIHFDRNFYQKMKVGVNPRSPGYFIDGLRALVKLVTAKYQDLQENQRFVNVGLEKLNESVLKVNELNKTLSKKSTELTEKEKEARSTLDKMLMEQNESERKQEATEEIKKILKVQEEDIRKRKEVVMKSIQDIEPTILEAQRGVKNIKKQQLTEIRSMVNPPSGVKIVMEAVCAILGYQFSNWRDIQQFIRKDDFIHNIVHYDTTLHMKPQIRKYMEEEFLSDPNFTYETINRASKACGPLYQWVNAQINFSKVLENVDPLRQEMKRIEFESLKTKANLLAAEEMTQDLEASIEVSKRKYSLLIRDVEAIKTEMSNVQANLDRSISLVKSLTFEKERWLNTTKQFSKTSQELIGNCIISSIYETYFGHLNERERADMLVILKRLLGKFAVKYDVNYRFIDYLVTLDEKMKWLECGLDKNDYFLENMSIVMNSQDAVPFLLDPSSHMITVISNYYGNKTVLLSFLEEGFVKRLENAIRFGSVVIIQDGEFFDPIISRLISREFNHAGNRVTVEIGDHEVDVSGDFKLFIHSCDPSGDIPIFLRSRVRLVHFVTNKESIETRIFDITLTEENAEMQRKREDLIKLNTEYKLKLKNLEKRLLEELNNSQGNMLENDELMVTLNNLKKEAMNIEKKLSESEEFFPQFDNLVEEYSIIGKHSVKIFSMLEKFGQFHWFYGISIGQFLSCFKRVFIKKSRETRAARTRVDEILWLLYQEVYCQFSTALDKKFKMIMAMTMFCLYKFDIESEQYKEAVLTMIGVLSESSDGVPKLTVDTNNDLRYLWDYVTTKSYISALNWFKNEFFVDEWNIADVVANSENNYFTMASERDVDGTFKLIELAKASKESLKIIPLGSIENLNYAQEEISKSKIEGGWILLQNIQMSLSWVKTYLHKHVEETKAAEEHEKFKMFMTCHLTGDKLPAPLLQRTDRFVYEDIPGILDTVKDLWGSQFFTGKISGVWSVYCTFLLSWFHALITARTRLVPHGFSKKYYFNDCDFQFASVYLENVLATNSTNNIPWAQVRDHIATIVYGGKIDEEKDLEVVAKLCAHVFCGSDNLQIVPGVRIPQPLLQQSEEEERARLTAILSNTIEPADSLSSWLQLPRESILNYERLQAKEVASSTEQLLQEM

[3] = target: T2, Hs-dynein 1 (Homo sapiens, UniProt Q14204); conditions: ref Steinman et al., 2017; cited from earlier work
[4] = target: T2, Hs-dynein 1; conditions: read-out: IC50, inhibition of Hs-dynein 1; ref Steinman et al., 2017; cited from earlier work
[5] = target: T2, Hs-dynein 1; test: Radioactive ATPase assay, basal ATPase activity of Hs-dynein 1; type: biochemical; conditions: for Inhibition of Hs-dynein 1 basal ATPase activity (in words): compounds tested at 20 μM, 1 mM MgATP, no microtubules, n=2
Summary of the method: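 Hs-dynein 1 motor construct (N-terminal His6, aa 1320–4646) at 30 nM, without microtubules. Radioactive ATPase reaction ran for 45 min with test compound. Percent inhibition was obtained by normalising the ATPase rate with compound to DMSO control.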

[6] = target: Sc-DynGST (Saccharomyces cerevisiae, UniProt P36022); test: Single-molecule motility assay; type: biochemical, S. cerevisiae; conditions: single-molecule
Chain of Sc-DynGST (P36022 1219-4092 limits assumed): as the sequence (P36022 1219-4092) above

[7] = target: T1, GFP-Sc-Dyn; test: Microtubule gliding assay; type: biochemical, S. cerevisiae; conditions: 25 μM compound
[8] = target: T3, Sc-Dyn-lyso (Saccharomyces cerevisiae, UniProt P36022); test: Microscale thermophoresis; type: binding, S. cerevisiae; conditions: n=2, negative control
T3 sequence (P36022 1758-2992 limits assumed): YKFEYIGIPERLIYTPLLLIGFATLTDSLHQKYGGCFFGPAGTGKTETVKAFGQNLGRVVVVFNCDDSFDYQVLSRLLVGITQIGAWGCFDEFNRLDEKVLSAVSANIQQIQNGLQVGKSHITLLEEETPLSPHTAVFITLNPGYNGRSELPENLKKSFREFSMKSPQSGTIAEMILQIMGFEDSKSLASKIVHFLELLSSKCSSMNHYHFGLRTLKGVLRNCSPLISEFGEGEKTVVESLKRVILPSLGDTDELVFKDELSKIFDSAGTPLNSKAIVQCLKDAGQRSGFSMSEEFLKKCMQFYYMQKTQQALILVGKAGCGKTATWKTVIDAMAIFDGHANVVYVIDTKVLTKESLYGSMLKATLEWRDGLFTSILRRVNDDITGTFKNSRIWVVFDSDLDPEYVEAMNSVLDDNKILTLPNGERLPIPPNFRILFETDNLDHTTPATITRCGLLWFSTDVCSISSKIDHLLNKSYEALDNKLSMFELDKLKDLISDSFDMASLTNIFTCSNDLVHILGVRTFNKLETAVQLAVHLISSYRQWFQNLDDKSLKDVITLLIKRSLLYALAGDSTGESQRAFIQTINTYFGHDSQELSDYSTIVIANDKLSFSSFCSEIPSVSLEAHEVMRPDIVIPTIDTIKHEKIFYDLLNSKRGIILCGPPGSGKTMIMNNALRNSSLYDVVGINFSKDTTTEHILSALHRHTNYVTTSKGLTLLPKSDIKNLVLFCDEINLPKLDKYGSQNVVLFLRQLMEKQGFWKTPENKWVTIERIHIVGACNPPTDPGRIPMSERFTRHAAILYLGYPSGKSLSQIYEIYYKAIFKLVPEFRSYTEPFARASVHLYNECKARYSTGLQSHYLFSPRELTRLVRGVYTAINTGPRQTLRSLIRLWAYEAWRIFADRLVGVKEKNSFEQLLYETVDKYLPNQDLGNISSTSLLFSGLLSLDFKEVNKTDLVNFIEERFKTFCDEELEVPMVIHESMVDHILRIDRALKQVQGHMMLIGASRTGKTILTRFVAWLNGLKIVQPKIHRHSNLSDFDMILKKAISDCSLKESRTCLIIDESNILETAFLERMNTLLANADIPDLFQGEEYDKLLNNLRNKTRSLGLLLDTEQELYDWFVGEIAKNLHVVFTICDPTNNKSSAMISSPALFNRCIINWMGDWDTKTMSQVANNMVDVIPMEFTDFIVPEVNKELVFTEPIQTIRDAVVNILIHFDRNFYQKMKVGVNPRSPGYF
T3 sequence (P36022 3301-4092 limits assumed): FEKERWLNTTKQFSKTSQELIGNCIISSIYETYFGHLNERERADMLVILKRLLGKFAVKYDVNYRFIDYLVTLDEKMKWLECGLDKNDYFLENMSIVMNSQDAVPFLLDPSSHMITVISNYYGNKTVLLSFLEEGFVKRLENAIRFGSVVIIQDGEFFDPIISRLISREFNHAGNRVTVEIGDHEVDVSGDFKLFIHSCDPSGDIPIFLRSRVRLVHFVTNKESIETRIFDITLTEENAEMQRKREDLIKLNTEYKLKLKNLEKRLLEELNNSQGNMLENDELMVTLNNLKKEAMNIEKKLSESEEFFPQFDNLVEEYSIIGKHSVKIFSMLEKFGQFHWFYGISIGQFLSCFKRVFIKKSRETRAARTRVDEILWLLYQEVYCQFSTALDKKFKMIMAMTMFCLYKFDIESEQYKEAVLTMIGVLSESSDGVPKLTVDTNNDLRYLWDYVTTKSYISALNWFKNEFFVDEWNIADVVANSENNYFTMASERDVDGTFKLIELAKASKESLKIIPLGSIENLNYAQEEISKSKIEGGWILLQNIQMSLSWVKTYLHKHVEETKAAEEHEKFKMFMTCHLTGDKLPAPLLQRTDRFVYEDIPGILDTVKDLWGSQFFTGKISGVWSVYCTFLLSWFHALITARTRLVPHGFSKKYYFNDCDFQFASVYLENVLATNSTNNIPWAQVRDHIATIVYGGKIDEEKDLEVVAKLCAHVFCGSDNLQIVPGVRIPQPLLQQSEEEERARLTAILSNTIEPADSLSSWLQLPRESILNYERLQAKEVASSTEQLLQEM

[9] = target: T1, GFP-Sc-Dyn; test: NADH-coupled steady-state ATPase assay, GFP-Sc-Dyn basal ATPase; type: biochemical, S. cerevisiae
[10] = target: Dm-spastin (Drosophila melanogaster, UniProt Q8I0P1, DEL311-372); test: NADH-coupled steady-state ATPase assay, Dm-spastin; type: biochemical, D. melanogaster; conditions: 20 μM, 1 mM MgATP
[11] = target: T2, Hs-dynein 1; test: Radioactive ATPase assay, microtubule-stimulated ATPase activity of Hs-dynein 1; type: biochemical
Summary of the method: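 Radioactive ATPase assay with Hs-dynein 1 (His6, aa 1320–4646; 30 nM) in the presence of microtubules. Reaction time was 45 min, and rates with test compound were normalised to DMSO control.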

[12] = target: Mm-VCP/p97 (Mus musculus, UniProt Q01853); test: NADH-coupled steady-state ATPase assay, Mm-VCP/p97; type: biochemical, M. musculus; conditions: 20 μM, 1 mM MgATP
Chain of Mm-VCP/p97 (Q01853 whole entry): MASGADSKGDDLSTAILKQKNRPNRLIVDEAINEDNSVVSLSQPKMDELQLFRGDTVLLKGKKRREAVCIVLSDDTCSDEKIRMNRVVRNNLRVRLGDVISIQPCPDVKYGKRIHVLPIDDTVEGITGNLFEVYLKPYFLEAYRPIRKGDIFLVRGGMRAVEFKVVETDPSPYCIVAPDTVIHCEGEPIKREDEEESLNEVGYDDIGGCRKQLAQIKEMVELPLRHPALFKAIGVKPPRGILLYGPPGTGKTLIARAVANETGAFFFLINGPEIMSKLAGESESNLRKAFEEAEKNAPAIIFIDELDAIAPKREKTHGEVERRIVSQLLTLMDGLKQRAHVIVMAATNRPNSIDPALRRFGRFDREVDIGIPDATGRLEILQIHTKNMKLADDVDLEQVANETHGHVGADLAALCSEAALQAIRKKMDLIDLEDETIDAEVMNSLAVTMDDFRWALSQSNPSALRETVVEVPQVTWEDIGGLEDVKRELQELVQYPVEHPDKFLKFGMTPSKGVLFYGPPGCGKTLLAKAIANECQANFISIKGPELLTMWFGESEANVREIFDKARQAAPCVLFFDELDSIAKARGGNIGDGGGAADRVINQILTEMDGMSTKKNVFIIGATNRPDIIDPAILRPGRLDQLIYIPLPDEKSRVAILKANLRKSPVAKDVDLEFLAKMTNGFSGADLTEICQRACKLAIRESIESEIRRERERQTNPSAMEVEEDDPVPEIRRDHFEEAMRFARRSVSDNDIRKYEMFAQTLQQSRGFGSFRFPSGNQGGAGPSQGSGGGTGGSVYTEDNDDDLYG

[13] = target: Xl-katanin (Xenopus laevis, UniProt Q9PUL2); test: NADH-coupled steady-state ATPase assay, Xl-katanin; type: biochemical, X. laevis; conditions: 20 μM, 1 mM MgATP
Chain of Xl-katanin (Q9PUL2 whole entry): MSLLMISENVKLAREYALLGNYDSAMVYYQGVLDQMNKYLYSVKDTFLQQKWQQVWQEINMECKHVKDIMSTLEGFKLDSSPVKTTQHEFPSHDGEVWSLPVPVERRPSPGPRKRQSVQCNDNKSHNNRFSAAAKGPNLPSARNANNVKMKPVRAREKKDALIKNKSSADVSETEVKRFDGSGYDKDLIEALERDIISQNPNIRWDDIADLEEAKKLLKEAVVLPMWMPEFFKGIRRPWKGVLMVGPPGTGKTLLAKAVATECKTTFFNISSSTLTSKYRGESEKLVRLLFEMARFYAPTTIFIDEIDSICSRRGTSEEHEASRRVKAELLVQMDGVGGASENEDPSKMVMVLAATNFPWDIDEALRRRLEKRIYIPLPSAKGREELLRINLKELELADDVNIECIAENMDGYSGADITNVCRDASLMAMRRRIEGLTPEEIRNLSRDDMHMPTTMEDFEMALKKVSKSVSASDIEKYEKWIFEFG
Summary of the method: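 Recombinant Xl-katanin (50 nM; E. coli, MBP-trap, MonoQ and gel filtration) in 25 mM K-HEPES pH 7.5, 70 mM KCl, 20 mM (NH4)2SO4, 5 mM MgCl2, 2.5 mM DTT, 0.01% Triton X-100 plus NADH-coupled regeneration mix. After 10 min RT preincubation with test compound, MgATP started the reaction. The fluorescence decrease rate (340/440 nm) was converted to ATPase rate using an ADP standard curve.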

[14] = target: Sc-Dyn-lyso (Saccharomyces cerevisiae, UniProt P36022); test: NADH-coupled steady-state ATPase assay, Sc-Dyn-lyso; type: biochemical, S. cerevisiae
Summary of the method: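 Ten-dose DMSO serial dilution of test compound (stock top 4 mM) was preincubated 10 min at RT. MgATP (10 mM stock) started the reaction, and NADH fluorescence slopes were converted via an ADP standard curve.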

[15] = target: T4, Hs-FIGL1 (Homo sapiens, UniProt Q6PIW4); test: NADH-coupled steady-state ATPase assay, Hs-FIGL1; type: biochemical, H. sapiens; conditions: read-out: Inhibition of ATPase activity, Hs-FIGL1
T4 sequence (Q6PIW4 288-674): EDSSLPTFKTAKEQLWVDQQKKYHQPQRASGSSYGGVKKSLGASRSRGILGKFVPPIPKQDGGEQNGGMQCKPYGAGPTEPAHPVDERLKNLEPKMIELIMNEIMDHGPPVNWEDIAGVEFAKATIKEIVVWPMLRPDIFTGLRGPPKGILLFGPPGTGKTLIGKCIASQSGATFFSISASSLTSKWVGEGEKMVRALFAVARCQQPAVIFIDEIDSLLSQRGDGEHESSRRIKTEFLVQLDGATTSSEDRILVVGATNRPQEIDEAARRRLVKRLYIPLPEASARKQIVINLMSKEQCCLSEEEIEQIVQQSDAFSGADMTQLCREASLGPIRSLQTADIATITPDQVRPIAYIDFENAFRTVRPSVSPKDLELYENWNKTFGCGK
Summary of the method: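 Recombinant Hs-FIGL1 (50 nM; E. coli-expressed) in 25 mM Na-MES pH 6.5, 70 mM KOAc, 20 mM (NH4)2SO4, 5 mM Mg(OAc)2, 1 mM TCEP, 0.01% Triton X-100, with NADH/PEP/pyruvate kinase/lactate dehydrogenase coupling system. Protein preincubated 10 min at RT with test compound, then MgATP added. NADH fluorescence (ex 340, em 440 nm) slope converted to ATPase rate with an ADP standard curve.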

Chain of GFP-Sc-Dyn V2391S/M2732S (AAA3_V-S/AAA4_M-S) (P36022 1219-4092 V2391S/M2732S): as the sequence (P36022 1219-4092) above, with V1173S, M1514S counted along it

## Nc1ncnc2c1ncn2[C@@H]1O[C@H](COP(=O)(O)OP(=O)(O)NP(=O)(O)O)[C@@H](O)[C@H]1O [AMPPNP, adenylyl imidodiphosphate, reference compound]
[1]
  EC50: 180 ± 78 µM
[2]; read-out: EC50, AMPPNP binding to GFP-Sc-Dyn (MST), mean ± 95% CI, n=3, 60% MST power
  EC50: 25 ± 20 µM

## N#CC(=C(O)c1ccc(Cl)cc1Cl)c1nc2cc(Cl)ccc2c(=O)[nH]1 [compound 1, ciliobrevin D]
[3]
  Inhibition of dynein's basal ATPase activity (in words): does not

## N#Cc1c(C2(c3ccc(Cl)cc3)CC2)nn2c1[nH]c(=O)c1cc(I)ccc12 [compound 2, dynapyrazole-A]
[4]
  IC50: ~10 µM

## COc1c[nH]c2c(C#N)c(C3(c4ccc(Cl)cc4)CC3)nn2c1=O [compound 6, 2-[1-(4-chlorophenyl)cyclopropyl]-6-methoxy-7-oxo-4H-pyrazolo[1,5-a]pyrimidine-3-carbonitrile]
[5]
  Inhibition of Hs-dynein 1 basal ATPase activity (in words): does not inhibit
[2]; control compound
  Binding to GFP-Sc-Dyn (MST, in words): could not detect binding
[6]
  Effect on landing rate (in words): not sensitive
[6]; 0-50 μM compound
  Effect on dynein processivity (run length) (in words): not sensitive
  Effect on dynein velocity (in words): not sensitive
[7]
  Effect on microtubule gliding (in words): comparable to DMSO
[7]; 1% DMSO, 1 mM Mg-ATP, mean ± SD
  Microtubule gliding velocity, 30 minutes after treatment: 66 ± 21
[8]
  Binding to Sc-Dyn-lyso (MST, in words): did not bind

## N#Cc1c(C2(c3ccc(Cl)cc3)CC2)nn2c(=O)c(Oc3ccccc3Cl)c[nH]c12 [compound 13, 6-(2-chlorophenoxy)-2-[1-(4-chlorophenyl)cyclopropyl]-7-oxo-4H-pyrazolo[1,5-a]pyrimidine-3-carbonitrile]
[5]
  Inhibition of Hs-dynein 1 basal ATPase activity (in words): less active

## COc1cccc(Oc2c[nH]c3c(C#N)c(C4(c5ccc(Cl)cc5)CC4)nn3c2=O)c1 [compound 16, 2-[1-(4-chlorophenyl)cyclopropyl]-6-(3-methoxyphenoxy)-7-oxo-4H-pyrazolo[1,5-a]pyrimidine-3-carbonitrile]
[5]
  Inhibition of Hs-dynein 1 basal ATPase activity (in words): less active

## N#Cc1c(C2(c3ccc(Cl)cc3)CC2)nn2c(=O)c(Oc3ccc(Cl)cc3)c[nH]c12 [compound 17, 6-(4-chlorophenoxy)-2-(1-(4-chlorophenyl)cyclopropyl)-7-oxo-4,7-dihydropyrazolo[1,5-a]pyrimidine-3-carbonitrile]
[5]
  Inhibition of Hs-dynein 1 basal ATPase activity (in words): less active

## N#Cc1c(C2(c3ccc(Cl)cc3)CC2)nn2c(=O)c(Oc3cccc(Cl)c3)c[nH]c12 [compound 19, 6-(3-chlorophenoxy)-2-[1-(4-chlorophenyl)cyclopropyl]-7-oxo-4H-pyrazolo[1,5-a]pyrimidine-3-carbonitrile]
[9]
  IC50: 10 ± 1.2 µM
[5]
  IC50: 17 ± 2.3 µM
  Inhibition of Hs-dynein 1 basal ATPase activity (in words): most active
[10]
  Reduction of ATPase activity, Dm-spastin: < 25%
[11]
  IC50: ~30 µM
[12]
  Reduction of ATPase activity, Mm-VCP: < 25%
[13]
  Reduction of ATPase activity, Xl-katanin: < 25%
[14]
  IC50: 14 ± 4.9 µM
[15]
  inhibition at 20 µM: ~85%
